Assays:
[1] = target: T1, Peroxisome proliferator-activated receptor gamma (Homo sapiens, UniProt P37231); experiment: Activity against PPAR gamma in human by FRET assay
T1 sequence (P37231 whole entry): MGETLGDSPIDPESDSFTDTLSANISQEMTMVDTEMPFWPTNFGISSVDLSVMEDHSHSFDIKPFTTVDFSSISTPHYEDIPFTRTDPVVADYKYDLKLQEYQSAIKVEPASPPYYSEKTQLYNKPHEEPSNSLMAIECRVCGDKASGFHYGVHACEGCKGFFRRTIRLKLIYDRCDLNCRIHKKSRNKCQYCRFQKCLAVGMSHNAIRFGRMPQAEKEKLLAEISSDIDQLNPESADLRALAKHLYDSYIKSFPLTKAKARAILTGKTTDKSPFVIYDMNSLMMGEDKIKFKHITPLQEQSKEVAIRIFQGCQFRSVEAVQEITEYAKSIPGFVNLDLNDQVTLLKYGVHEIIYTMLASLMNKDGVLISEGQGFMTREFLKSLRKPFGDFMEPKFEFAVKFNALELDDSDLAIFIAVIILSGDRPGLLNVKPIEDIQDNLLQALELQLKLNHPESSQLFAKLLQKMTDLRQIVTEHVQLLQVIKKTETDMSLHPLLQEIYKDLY

[2] = target: T2, Peroxisome proliferator-activated receptor alpha (Homo sapiens, UniProt Q07869); experiment: Activity against PPAR alpha in human by FRET assay
T2 sequence (Q07869 whole entry): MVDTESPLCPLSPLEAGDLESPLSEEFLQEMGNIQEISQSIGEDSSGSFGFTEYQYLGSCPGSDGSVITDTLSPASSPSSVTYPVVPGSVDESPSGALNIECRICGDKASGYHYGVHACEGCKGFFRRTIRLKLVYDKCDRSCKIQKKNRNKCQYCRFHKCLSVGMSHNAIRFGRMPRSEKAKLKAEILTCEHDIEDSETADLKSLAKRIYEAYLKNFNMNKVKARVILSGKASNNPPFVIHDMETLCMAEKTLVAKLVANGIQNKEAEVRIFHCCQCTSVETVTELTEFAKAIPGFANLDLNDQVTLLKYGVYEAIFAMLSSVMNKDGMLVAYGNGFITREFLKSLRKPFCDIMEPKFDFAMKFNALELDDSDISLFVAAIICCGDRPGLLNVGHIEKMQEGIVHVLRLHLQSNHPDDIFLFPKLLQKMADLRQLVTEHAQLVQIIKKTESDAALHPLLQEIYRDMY
Outline: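 Human PPAR-α ligand-binding domain (GST-tagged), incubated with compound, europium-labelled anti-GST antibody, biotinylated CREB-binding protein co-activator and streptavidin-APC. Time-resolved FRET read with excitation at 340 nm and emission at 615 and 640 nm. EC50 taken as the mean of at least three experiments.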

[3] = Cmax in male db/db mice administered at 3 mg/kg, po; assay type: ADME, organism-based; parameters: dose 3 mg/kg, route oral; conditions: mouse, in vivo
[4] = Cmax in male hApoA1 transgenic mice administered at 3 mg/kg, po; assay type: ADME, organism-based; parameters: dose 3 mg/kg, route oral; conditions: mouse, in vivo
[5] = AUC in male db/db mice administered at 3 mg/kg, po; assay type: ADME, organism-based; parameters: dose 3 mg/kg, route oral; conditions: mouse, plasma
[6] = AUC in male hApoA1 transgenic mice administered at 3 mg/kg, po; assay type: ADME, organism-based; parameters: dose 3 mg/kg, route oral; conditions: mouse, plasma
Mus musculus [7] = experiment: Decrease in blood glucose level in male db/db mice administered at 10 mg/kg, po; assay type: functional; parameters: scale not given: the % may be the effect or the level left
Outline: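 Given by oral gavage once daily for 14 days in 0.5% methylcellulose vehicle, with vehicle-dosed controls. After the last dose the mice were euthanized and blood was collected for glucose measurement. The decrease is expressed relative to vehicle.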

Mus musculus [8] = experiment: Increase in serum HDL in male hApoA1 mice administered at 10 mg/kg, po; assay type: functional
Outline: (§1)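 Male hApoA1 transgenic mice, n = 16 per group, had ad lib water and chow. They were dosed by oral gavage once daily for eight days in 0.5% methylcellulose vehicle, with vehicle controls. Serum lipid changes are compared with vehicle.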

Mus musculus [9] = experiment: Increase in serum HDL in male hApoA1 mice administered at 30 mg/kg, po; assay type: functional; outline: as §1
Mus musculus [10] = experiment: Decrease in serum triglyceride level in male hApoA1 mice administered at 10 mg/kg; assay type: functional; parameters: scale not given: the % may be the effect or the level left; outline: as §1
Mus musculus [11] = experiment: Decrease in serum triglyceride level in male hApoA1 mice administered at 30 mg/kg; assay type: functional; parameters: scale not given: the % may be the effect or the level left; outline: as §1

EC50 [1] [nM] | EC50 [2] [nM] | SMILES | further results
> 10000 | > 10000 | CCC(C(=O)O)C1CCc2cc(OCCc3c(C)noc3C)ccc21 (stereo unspecified) | 
177 | 5790 | Cc1oc(-c2ccccc2)nc1CCOc1ccc2c(c1)CCC2C(CC(F)(F)F)C(=O)O (stereo unspecified) | 
> 10000 | 670 | CCC(C(=O)O)C1CCc2cc(OCc3cc(-c4ccccc4)on3)ccc21 (stereo unspecified) | 
30 | 78 | CC[C@H](C(=O)O)[C@@H]1CCc2cc(OCCc3nc(-c4ccc(C)cc4)oc3C)ccc21 | Cmax [3]: 2980 ng/mL; Cmax [4]: 2550 ng/mL; AUC [5]: 11600 ng·h/mL; AUC [6]: 8060 ng·h/mL; Activity (Mus musculus [7]): 45%; Activity (Mus musculus [8]): 15%; Activity (Mus musculus [9]): 30%; Activity (Mus musculus [10]): 45%; Activity (Mus musculus [11]): 60%
1860 | > 10000 | Cc1oc(-c2ccccc2)nc1CCOc1ccc2c(c1)CCC2C(C(=O)O)C(=O)O (stereo unspecified) | 
52 | 3890 | CCCC(C(=O)O)C1CCc2cc(OCCc3nc(-c4ccccc4)oc3C)ccc21 (stereo unspecified) | 
5640 | 6000 | Cc1oc(-c2ccccc2)nc1CCOc1ccc2c(c1)CCC2C(C)(C)C(=O)O (stereo unspecified) | 
> 10000 | 232 | CCC(C(=O)O)C1CCc2cc(OCCCc3nc(-c4ccccc4)oc3C(F)(F)F)ccc21 (stereo unspecified) | 
> 10000 | > 10000 | CCC(C(=O)O)C1CCc2cc(OCCn3ncc4ccccc4c3=O)ccc21 (stereo unspecified) | 
306 | 383 | CCC(C(=O)O)C1CCc2cc(OCCc3coc(-c4ccccc4)n3)ccc21 (stereo unspecified) | 
> 10000 | 1040 | CCC(C(=O)O)C1CCc2cc(OCCc3noc(-c4ccccc4)n3)ccc21 (stereo unspecified) | 
> 10000 | > 10000 | CCC(C(=O)O)C1CCc2cc(OCCn3nc(-c4ccccc4)c4ccccc4c3=O)ccc21 (stereo unspecified) | 
45 | 670 | COC(C(=O)O)C1CCc2cc(OCCc3nc(-c4ccccc4)oc3C)ccc21 (stereo unspecified) | 
> 10000 | > 10000 | CCC(C(=O)O)C1CCc2cc(OCCNC(=O)c3ccccc3)ccc21 (stereo unspecified) | 
> 10000 | > 10000 | CCC(C(=O)O)C1CCc2cc(OCCc3c(-c4ccccc4)noc3C)ccc21 (stereo unspecified) | 
9560 | 7260 | Cc1oc(-c2ccccc2)nc1CCOc1ccc2c(c1)CCC2C(C(=O)O)c1ccccc1 (stereo unspecified) | 
68 | 308 | CCOC(=O)C(C(=O)O)C1CCc2cc(OCCc3nc(-c4ccccc4)oc3C)ccc21 (stereo unspecified) | 
85 | 979 | CCC(C(=O)O)C1CCc2cc(OCCc3nc(-c4ccccc4)sc3C)ccc21 (stereo unspecified) | 
> 10000 | > 10000 | CCC(C(=O)O)C1CCc2cc(OCc3ccc(-c4nc(-c5ccccc5)oc4C)cc3)ccc21 (stereo unspecified) | 
> 10000 | 1000 | CCC(C(=O)O)C1CCc2cc(OCc3nc(-c4ccccc4)oc3C(F)(F)F)ccc21 (stereo unspecified) | 
3180 | > 10000 | Cc1oc(-c2ccccc2)nc1CCOc1ccc2c(c1)CCC2C(CCCc1ccccc1)C(=O)O (stereo unspecified) | 
42 | 141 | CCC(C(=O)O)C1CCc2cc(OCCc3nc(-c4ccccc4)oc3C)ccc21 (stereo unspecified) | 
> 10000 | > 10000 | CCC(C(=O)O)C1CCc2cc(OCCNC(=O)Nc3ccc(C)cc3)ccc21 (stereo unspecified) | 
12 | 500 | CCOC(C(=O)O)C1CCc2cc(OCCc3nc(-c4ccccc4)oc3C)ccc21 (stereo unspecified) | 
154 | 37 | CCC(C(=O)O)C1CCc2cc(OCCc3nc(-c4ccc(F)cc4)oc3C)ccc21 (stereo in doubt) | 
131 | 29 | CCC(C(=O)O)C1CCc2cc(OCCc3nc(-c4ccc(Cl)c(Cl)c4)oc3C)ccc21 (stereo in doubt) | 
59 | 137 | CCC(C(=O)O)C1CCc2cc(OCCc3nc(-c4ccc(F)cc4)oc3C)ccc21 (stereo in doubt; 54) | 
94 | 91 | CCC(C(=O)O)C1CCc2cc(OCCc3nc(-c4ccc(Cl)c(Cl)c4)oc3C)ccc21 (stereo in doubt; 66) | 

SMILES | EC50 [1] [nM] | EC50 [2] [nM] | further results
CCC(C(=O)O)C1CCc2cc(OCc3nc(-c4ccccc4)oc3C)ccc21 (stereo unspecified) | 632 | 1220 | 
CCC(C(=O)O)C1CCc2cc(OCCn3nc(-c4ccccc4)cc3C)ccc21 (stereo unspecified) | 196 | 232 | 
Cc1oc(-c2ccccc2)nc1CCOc1ccc2c(c1)CCC2C(C(=O)O)C1CC1 (stereo unspecified) | 160 | 795 | 

— ChEMBL document CHEMBL1147759, “Substituted indanylacetic acids as PPAR-alpha-gamma activators” (Bioorg Med Chem Lett, 2006)
